Data reported in PubChem BioAssay AID463147 (The Scripps Research Institute Molecular Screening Center, 2010).
Activity calls are given as the source filed them.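 Rule for the calls: active = fold change below 0.7, the computed hit cutoff; inactive = the rest.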

biological target: Nuclear receptor ROR-gamma (Homo sapiens) (UniProt P51449); test: RORG inhibitors in reporter cells, late-stage follow-up, selectivity assay for RORA inverse agonist project, cell-based, luminescence, single concentration, HEK293T GAL4-RORg (AID 463147); conditions: HEK293T GAL4-RORg LBD luciferase reporter, 18-24 h; at 10 µM; active compounds read low
Sequence (P51449 whole entry, looked up, the tested form may be a part): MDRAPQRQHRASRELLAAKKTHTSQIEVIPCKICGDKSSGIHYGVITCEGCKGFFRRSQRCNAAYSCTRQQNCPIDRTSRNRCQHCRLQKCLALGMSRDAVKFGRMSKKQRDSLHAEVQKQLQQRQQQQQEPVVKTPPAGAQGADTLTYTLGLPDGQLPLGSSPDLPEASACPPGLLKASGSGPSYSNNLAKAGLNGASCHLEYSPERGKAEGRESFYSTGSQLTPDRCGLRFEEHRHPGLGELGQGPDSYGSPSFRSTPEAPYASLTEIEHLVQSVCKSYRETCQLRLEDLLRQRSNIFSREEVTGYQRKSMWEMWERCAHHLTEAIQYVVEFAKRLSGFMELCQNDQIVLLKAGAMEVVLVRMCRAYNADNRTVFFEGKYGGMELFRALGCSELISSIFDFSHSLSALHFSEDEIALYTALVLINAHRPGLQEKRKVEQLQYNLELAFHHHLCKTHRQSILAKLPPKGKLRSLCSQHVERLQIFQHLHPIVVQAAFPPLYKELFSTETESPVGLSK
How it was run: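 system = transfected HEK293T, GAL4-RORγ LBD and UAS-luciferase reporter | compound dosing = single nominal concentration of 10 µM per compound | timing = 20 h compound exposure, cells replated 24 h post-transfection | measured by = reporter luminescence | controls = DMSO wells as reference | repeats = six replicates per compound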

SMILES | fold change
O=C(Nc1ccc(C(O)(C(F)(F)F)C(F)(F)F)cc1)c1ccc(F)cc1Cl | 0.974 (inactive)
O=C(Nc1ccc(C(O)(C(F)(F)F)C(F)(F)F)cc1)c1ccc(F)cc1F | 1.23 (inactive)
O=C(Nc1ccc(C(O)(C(F)(F)F)C(F)(F)F)cc1)c1ccc(Cl)cc1 | 0.873 (inactive)
O=S(=O)(Nc1ccc(C(O)(C(F)(F)F)C(F)(F)F)cc1)c1cccs1 | 0.91 (inactive)
O=C(Nc1ccc(C(O)(C(F)(F)F)C(F)(F)F)cc1)c1ccccc1C(F)(F)F | 0.897 (inactive)
O=C(Nc1ccc(C(O)(C(F)(F)F)C(F)(F)F)cc1)c1c(F)cccc1F | 1.06 (inactive)
